Data set [1] is described as follows: Stability in pH 7.4 phosphate buffer at 37 degree C. It is filed as physicochemical. Summed up: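 Compounds were held in pH 7.4 phosphate buffer at 37 °C and monitored by reverse-phase HPLC on a PRP-1 column with UV detection at 275–286 nm. The mobile phase was 0.01 M tetradecyltrimethylammonium bromide in pH 8.2 phosphate/acetonitrile. Product-peak decline was followed to at least 50%, and half-life was taken from semilogarithmic plots.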

Data set [2] has as its system Penicillin-binding protein 3 FtsI (Escherichia coli K-12). Briefly: Concentration inhibiting [14C]- Penicillin G binding to Escherichia coli UB1005 PBP3 (penicillin binding protein) 60 kDa.
A further data set relates to Staphylococcus aureus. Briefly: In vitro antibacterial activity against Staphylococcus aureus 753 (constitutive beta-lactamase producer). The class given is functional. Summed up:
(§1)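 MIC was determined by agar dilution on Mueller-Hinton agar. Serial 2-fold aqueous dilutions were diluted 10-fold in agar to give final concentrations of 128 to 0.0156 μg/mL. Plates were inoculated by Steers replicator with overnight broth cultures diluted 100-fold.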

The next data set concerns Escherichia coli. Briefly: Minimum inhibitory concentration inhibiting [14C]- Penicillin G binding to Escherichia coli UB1005 PBPs.
In the next data set the test system is Bacteroides fragilis. Briefly: In vitro antibacterial activity against Bacteroides fragilis S2. The class given is functional. Summed up: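 Anaerobic MICs were determined in microtiter plates in Schaedler's broth supplemented with coenzyme I and hemin. Incubation was under an oxygen-free hydrogen-carbon dioxide atmosphere.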
The subject of another data set is Citrobacter freundii. Briefly: In vitro antibacterial activity against Citrobacter freundii BS-16 (constitutive beta-lactamase producer). The class given is functional. Summed up:
as §1

In a further data set the test system is Enterobacter cloacae. Briefly: In vitro antibacterial activity against Enterobacter cloacae P99 (constitutive beta-lactamase producer). The class given is functional.

The compound `C[C@@H](O)[C@H]1C(=O)N2C(C(=O)[O-])=C(COC(=O)c3cn(CCF)c4c(F)c(N5CCN(C)CC5)c(F)cc4c3=O)S[C@H]12.[Na+]` had a half-life in data set [1] of 52 h. The compound further had an IC90 in data set [2] of 30 µg/mL.

With `C[C@@H](O)[C@H]1C(=O)N2C(C(=O)[O-])=C(CO)S[C@H]12.[Na+]`, the MIC was 1 µg/mL against Staphylococcus aureus; 4 µg/mL against Escherichia coli; less than 0.125 µg/mL against Bacteroides fragilis; 4 µg/mL in the data set with Citrobacter freundii; 8 µg/mL in the data set with Enterobacter cloacae.

As a reminder, the half-life is the time in which the quantity being followed falls by half. A word on the IC90: it is the point of the concentration-response curve where the effect stands at 90%. Read a low IC90 as greater potency.

The record behind these values is ChEMBL document CHEMBL1126202, “Dual-action penems and carbapenems” (J Med Chem, 1992).
